According to ChEMBL document CHEMBL1795311, “Synthesis, antiproliferative activity, and mechanism of action of a series of 2-{[(2E)-3-phenylprop-2-enoyl]amino}benzamides” (Eur J Med Chem, 2011):
One block for each molecule: values may come before it.

Key:
K562 [1] = assay: Antiproliferative activity against human K562 cells at 10 uM after 48 hrs by trypan blue assay; assay type: functional; conditions: K562, 48 h, read-out: GI
K562 [2] = assay: Growth inhibition of human K562 cells after 48 hrs by trypan blue assay; assay type: functional, cell-based; conditions: K562, 48 h
HL-60 = assay: Growth inhibition of human HL60 cells after 48 hrs by SRB assay; assay type: functional; conditions: HL-60, 48 h
How it was run: (§1)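 NCI DTP panel cells grown in RPMI 1640 with 5% FBS and 2 mM L-glutamine, preincubated 24 h, then given five concentrations (10-fold or ½-log dilutions from DMSO stock) for 48 h at 37 °C. Cells fixed with TCA, stained with SRB, absorbance read at 515 nm, with time-zero plates as reference.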

MOLT-4 = assay: Growth inhibition of human MOLT4 cells after 48 hrs by SRB assay; assay type: functional; conditions: MOLT-4, 48 h; how it was run: as §1
RPMI-8226 = assay: Growth inhibition of human RPMI8226 cells after 48 hrs by SRB assay; assay type: functional; conditions: RPMI-8226, 48 h; how it was run: as §1
A549 = assay: Growth inhibition of human A549 cells after 48 hrs by SRB assay; assay type: functional; conditions: A549, 48 h; how it was run: as §1
HOP-62 = assay: Growth inhibition of human HOP62 cells after 48 hrs by SRB assay; assay type: functional; conditions: HOP-62, 48 h; how it was run: as §1
HOP-92 = assay: Growth inhibition of human HOP92 cells after 48 hrs by SRB assay; assay type: functional; conditions: HOP-92, 48 h; how it was run: as §1
NCI-H226 = assay: Growth inhibition of human NCI-H226 cells after 48 hrs by SRB assay; assay type: functional; conditions: NCI-H226, 48 h; how it was run: as §1
NCI-H23 = assay: Growth inhibition of human NCI-H23 cells after 48 hrs by SRB assay; assay type: functional; conditions: NCI-H23, 48 h; how it was run: as §1
NCI-H460 = assay: Growth inhibition of human NCI-H460 cells after 48 hrs by SRB assay; assay type: functional; conditions: NCI-H460, 48 h; how it was run: as §1
COLO 205 = assay: Growth inhibition of human COLO205 cells after 48 hrs by SRB assay; assay type: functional; conditions: COLO 205, 48 h; how it was run: as §1
HCT-116 = assay: Growth inhibition of human HCT116 cells after 48 hrs by SRB assay; assay type: functional; conditions: HCT-116, 48 h; how it was run: as §1
HT-29 = assay: Growth inhibition of human HT-29 cells after 48 hrs by SRB assay; assay type: functional; conditions: HT-29, 48 h; how it was run: as §1
KM12 = assay: Growth inhibition of human KM12 cells after 48 hrs by SRB assay; assay type: functional; conditions: KM12, 48 h; how it was run: as §1
SW-620 = assay: Growth inhibition of human SW620 cells after 48 hrs by SRB assay; assay type: functional; conditions: SW-620, 48 h
How it was run: (§2)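 Run by the NCI Developmental Therapeutics Program: cells in RPMI 1640 with 5% FBS and 2 mM L-glutamine, plated at 5000–40,000 cells/well and grown 24 h before dosing. Drug (DMSO stock) given at five concentrations for 48 h at 37 °C, 5% CO2. Adherent cells fixed with cold TCA, stained with 0.4% SRB and read at 515 nm. GI50, TGI and LC50 taken from the time-zero, control and treated absorbances.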

SF-268 = assay: Growth inhibition of human SF268 cells after 48 hrs by SRB assay; assay type: functional; conditions: SF-268, 48 h; how it was run: as §1
SF-295 = assay: Growth inhibition of human SF295 cells after 48 hrs by SRB assay; assay type: functional; conditions: SF-295, 48 h; how it was run: as §1
SF-539 = assay: Growth inhibition of human SF539 cells after 48 hrs by SRB assay; assay type: functional; conditions: SF-539, 48 h; how it was run: as §1
SNB-19 = assay: Growth inhibition of human SNB19 cells after 48 hrs by SRB assay; assay type: functional; conditions: SNB-19, 48 h; how it was run: as §2
SNB-75 = assay: Growth inhibition of human SNB75 cells after 48 hrs by SRB assay; assay type: functional; conditions: SNB-75, 48 h; how it was run: as §2
U-251 = assay: Growth inhibition of human U251 cells after 48 hrs by SRB assay; assay type: functional; conditions: U-251, 48 h; how it was run: as §2
LOX IMVI = assay: Growth inhibition of human LOXIMVI cells after 48 hrs by SRB assay; assay type: functional; how it was run: as §1
Malme-3M = assay: Growth inhibition of human MALME-3M cells after 48 hrs by SRB assay; assay type: functional; how it was run: as §1
M14 = assay: Growth inhibition of human M14 cells after 48 hrs by SRB assay; assay type: functional; conditions: M14, 48 h; how it was run: as §1
SK-MEL-2 = assay: Growth inhibition of human SK-MEL-2 cells after 48 hrs by SRB assay; assay type: functional; conditions: SK-MEL-2, 48 h; how it was run: as §2
SK-MEL-28 = assay: Growth inhibition of human SK-MEL-28 cells after 48 hrs by SRB assay; assay type: functional; conditions: SK-MEL-28, 48 h; how it was run: as §2
SK-MEL-5 = assay: Growth inhibition of human SK-MEL-5 cells after 48 hrs by SRB assay; assay type: functional; conditions: SK-MEL-5, 48 h; how it was run: as §2
UACC-257 = assay: Growth inhibition of human UACC257 cells after 48 hrs by SRB assay; assay type: functional; conditions: UACC-257, 48 h; how it was run: as §2
UACC-62 = assay: Growth inhibition of human UACC62 cells after 48 hrs by SRB assay; assay type: functional; conditions: UACC-62, 48 h; how it was run: as §2
IGROV-1 = assay: Growth inhibition of human IGROV1 cells after 48 hrs by SRB assay; assay type: functional; conditions: IGROV-1, 48 h; how it was run: as §1
OVCAR-3 = assay: Growth inhibition of human OVCAR3 cells after 48 hrs by SRB assay; assay type: functional; conditions: OVCAR-3, 48 h; how it was run: as §1
OVCAR-4 = assay: Growth inhibition of human OVCAR4 cells after 48 hrs by SRB assay; assay type: functional; conditions: OVCAR-4, 48 h; how it was run: as §1
OVCAR-5 = assay: Growth inhibition of human OVCAR5 cells after 48 hrs by SRB assay; assay type: functional; conditions: OVCAR-5, 48 h; how it was run: as §1
OVCAR-8 = assay: Growth inhibition of human OVCAR8 cells after 48 hrs by SRB assay; assay type: functional; conditions: OVCAR-8, 48 h; how it was run: as §1
786-0 = assay: Growth inhibition of human 786-0 cells after 48 hrs by SRB assay; assay type: functional; conditions: 786-0, 48 h; how it was run: as §1
A498 = assay: Growth inhibition of human A498 cells after 48 hrs by SRB assay; assay type: functional; conditions: A498, 48 h; how it was run: as §1
ACHN = assay: Growth inhibition of human ACHN cells after 48 hrs by SRB assay; assay type: functional; how it was run: as §1
CAKI-1 = assay: Growth inhibition of human Caki1 cells after 48 hrs by SRB assay; assay type: functional; conditions: CAKI-1, 48 h; how it was run: as §1
SN12C = assay: Growth inhibition of human SN12C cells after 48 hrs by SRB assay; assay type: functional; how it was run: as §2
UO-31 = assay: Growth inhibition of human UO31 cells after 48 hrs by SRB assay; assay type: functional; conditions: UO-31, 48 h; how it was run: as §2
PC-3 = assay: Growth inhibition of human PC3 cells after 48 hrs by SRB assay; assay type: functional; conditions: PC-3, 48 h; how it was run: as §1
DU-145 = assay: Growth inhibition of human DU145 cells after 48 hrs by SRB assay; assay type: functional; conditions: DU-145, 48 h; how it was run: as §1
MCF7 = assay: Growth inhibition of human MCF7 cells after 48 hrs by SRB assay; assay type: functional; conditions: MCF7, 48 h; how it was run: as §1
MDA-MB-231 = assay: Growth inhibition of human MDA-MB-231 cells after 48 hrs by SRB assay; assay type: functional; conditions: MDA-MB-231, 48 h; how it was run: as §1
[3] = Growth inhibition of human Hs 578T cells after 48 hrs by SRB assay; assay type: functional; how it was run: as §1

- IC50 (K562 [2]): 2500 nM
- GI50 (HL-60): 1420 nM
- GI50 (MOLT-4): 3950 nM
- GI50 (RPMI-8226): 2790 nM
- GI50 (A549): 3770 nM
- GI50 (NCI-H226): 3000 nM
- GI50 (NCI-H23): 3370 nM
- GI50 (NCI-H460): 1760 nM
- GI50 (COLO 205): 1680 nM
- GI50 (HCT-116): 1980 nM
- GI50 (HT-29): 1940 nM
- GI50 (SW-620): 1990 nM
- GI50 (U-251): 2140 nM
- GI50 (SK-MEL-2): 2750 nM
- GI50 (SK-MEL-28): 2880 nM
- GI50 (SK-MEL-5): 373 nM
- GI50 (OVCAR-3): 1300 nM
- GI50 (OVCAR-4): 2770 nM
- GI50 (OVCAR-5): 2740 nM
- GI50 (OVCAR-8): 3890 nM
- GI50 (786-0): 2320 nM
- GI50 (ACHN): 4750 nM
- GI50 (PC-3): 3150 nM
- GI50 (DU-145): 2160 nM
- GI50 (MCF7): 1740 nM
- GI50 (MDA-MB-231): 2480 nM
Compound: NC(=O)c1cc(Cl)ccc1NC(=O)/C=C/c1ccccc1
- inhibition of growth at 10 µM (K562 [1]): 64%
- GI50 (HOP-62): 3150 nM
- GI50 (HOP-92): 2870 nM
- GI50 (KM12): 1690 nM
- GI50 (SF-268): 2900 nM
- GI50 (SF-295): 1400 nM
- GI50 (SF-539): 2050 nM
- GI50 (SNB-19): 3180 nM
- GI50 (SNB-75): 1840 nM
- GI50 (LOX IMVI): 4330 nM
- GI50 (Malme-3M): 2680 nM
- GI50 (M14): 1710 nM
- GI50 (UACC-257): 15100 nM
- GI50 (UACC-62): 2520 nM
- GI50 (IGROV-1): 3290 nM
- GI50 (A498): 3610 nM
- GI50 (CAKI-1): 263 nM
- GI50 (SN12C): 3960 nM
- GI50 (UO-31): 3570 nM
- GI50 [3]: 2040 nM

- IC50 (K562 [2]): 570 nM
- GI50 (HL-60): 54.2 nM
- GI50 (MOLT-4): 202 nM
- GI50 (RPMI-8226): 347 nM
- GI50 (A549): 2650 nM
- GI50 (NCI-H226): 1090 nM
- GI50 (NCI-H23): 840 nM
- GI50 (NCI-H460): 453 nM
- GI50 (COLO 205): 343 nM
- GI50 (HCT-116): 430 nM
- GI50 (HT-29): 367 nM
- GI50 (SW-620): 541 nM
- GI50 (U-251): 501 nM
- GI50 (SK-MEL-2): 1400 nM
- GI50 (SK-MEL-28): 2510 nM
- GI50 (SK-MEL-5): 383 nM
- GI50 (OVCAR-3): 353 nM
- GI50 (OVCAR-4): 1840 nM
- GI50 (OVCAR-5): 3520 nM
- GI50 (OVCAR-8): 1060 nM
- GI50 (786-0): 1430 nM
- GI50 (ACHN): 3700 nM
- GI50 (PC-3): 628 nM
- GI50 (DU-145): 477 nM
- GI50 (MCF7): 450 nM
- GI50 (MDA-MB-231): 596 nM
Compound: NC(=O)c1cc(I)ccc1NC(=O)/C=C/c1ccccc1
- inhibition of growth at 10 µM (K562 [1]): 74.5%
- GI50 (HOP-62): 800 nM
- GI50 (HOP-92): 21200 nM
- GI50 (KM12): 499 nM
- GI50 (SF-268): 2310 nM
- GI50 (SF-295): 350 nM
- GI50 (SF-539): 445 nM
- GI50 (SNB-19): 586 nM
- GI50 (SNB-75): 245 nM
- GI50 (LOX IMVI): 3750 nM
- GI50 (Malme-3M): 1600 nM
- GI50 (M14): 429 nM
- GI50 (UACC-257): 14300 nM
- GI50 (UACC-62): 632 nM
- GI50 (IGROV-1): 917 nM
- GI50 (A498): 2700 nM
- GI50 (CAKI-1): 648 nM
- GI50 (SN12C): 635 nM
- GI50 (UO-31): 3530 nM
- GI50 [3]: 375 nM
